What was measured:
[1] = target: 5-hydroxytryptamine receptor 2B (Rattus norvegicus, UniProt P30994); assay: Antagonistic affinity measured as pA2 value on 5-hydroxytryptamine 2B receptor of the rat stomach fundus; type: functional, tissue-based; conditions: read-out: pA2 (converted)
[2] = target: T1, 5-hydroxytryptamine receptor 2C (Homo sapiens, UniProt P28335); assay: Antagonistic binding affinity measured against 5-hydroxytryptamine 2C receptor (human clone expressed in 293 cells) using [3H]mesulergine as radioligand; type: cell-based, HEK293
T1 sequence (P28335 whole entry): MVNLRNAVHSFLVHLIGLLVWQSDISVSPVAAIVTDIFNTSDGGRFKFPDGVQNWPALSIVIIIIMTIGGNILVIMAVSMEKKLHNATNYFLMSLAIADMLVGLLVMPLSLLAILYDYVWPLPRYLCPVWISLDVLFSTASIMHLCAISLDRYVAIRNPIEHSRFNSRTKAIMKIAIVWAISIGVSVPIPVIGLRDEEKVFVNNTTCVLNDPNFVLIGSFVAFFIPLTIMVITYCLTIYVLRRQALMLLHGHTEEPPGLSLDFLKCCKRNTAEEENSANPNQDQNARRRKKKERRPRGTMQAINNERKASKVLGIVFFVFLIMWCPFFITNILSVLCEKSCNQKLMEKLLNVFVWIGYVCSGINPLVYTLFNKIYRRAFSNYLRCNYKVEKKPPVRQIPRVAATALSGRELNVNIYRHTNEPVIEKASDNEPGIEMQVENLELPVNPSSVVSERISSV

[3] = (§1) Selectivity as the ratio of Ki value towards 5-hydroxytryptamine 2C receptor to that of pA2 value towards 5-hydroxytryptamine 2B receptor; type: functional
[4] = target: 5-hydroxytryptamine receptor 2A (Homo sapiens, UniProt P28223); assay: Antagonistic binding affinity measured against 5-hydroxytryptamine 2A receptor (human clone expressed in 293 cells) using [3H]ketanserin as radioligand; type: cell-based, HEK293
Sequence of 5-hydroxytryptamine receptor 2A (P28223 whole entry): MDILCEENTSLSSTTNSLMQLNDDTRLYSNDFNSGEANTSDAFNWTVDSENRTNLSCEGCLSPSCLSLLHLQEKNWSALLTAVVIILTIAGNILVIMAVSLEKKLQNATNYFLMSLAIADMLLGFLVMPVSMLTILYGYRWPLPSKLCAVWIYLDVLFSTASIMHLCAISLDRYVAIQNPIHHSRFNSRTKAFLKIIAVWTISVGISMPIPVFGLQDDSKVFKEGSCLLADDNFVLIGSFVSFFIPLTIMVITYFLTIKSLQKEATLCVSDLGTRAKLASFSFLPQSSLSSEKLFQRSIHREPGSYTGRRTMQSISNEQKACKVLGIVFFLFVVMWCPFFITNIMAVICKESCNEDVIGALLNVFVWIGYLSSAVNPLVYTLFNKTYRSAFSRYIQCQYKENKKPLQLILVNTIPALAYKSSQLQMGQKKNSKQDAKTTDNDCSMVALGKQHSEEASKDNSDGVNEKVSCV

[5] = target: 5-hydroxytryptamine receptor 1E (Homo sapiens, UniProt P28566); assay: The binding affinity (pKi) measured against 5-hydroxytryptamine 1E receptor (cloned human receptors in CHO cells) using […] as radioligand; type: cell-based
Sequence of 5-hydroxytryptamine receptor 1E (P28566 whole entry): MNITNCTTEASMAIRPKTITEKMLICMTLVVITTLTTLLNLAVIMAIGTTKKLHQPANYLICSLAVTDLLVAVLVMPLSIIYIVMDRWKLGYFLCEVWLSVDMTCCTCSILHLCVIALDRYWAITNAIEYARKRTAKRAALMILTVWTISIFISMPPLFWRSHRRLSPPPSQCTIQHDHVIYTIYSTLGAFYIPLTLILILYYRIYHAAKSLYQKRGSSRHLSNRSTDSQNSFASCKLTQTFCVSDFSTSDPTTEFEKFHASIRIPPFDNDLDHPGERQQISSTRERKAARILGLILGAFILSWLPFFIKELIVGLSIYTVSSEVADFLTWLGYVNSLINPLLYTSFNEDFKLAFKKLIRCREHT
Summary of the method: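 Radioligand binding at cloned human 5-HT1E receptors expressed in CHO cells, labelled with [3H]-5-HT.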

Histamine H1 receptor = Histamine H1 receptor (Cavia porcellus, UniProt P31389); assay: The binding affinity (pKi) measured against histamine H1 receptor of guinea pig cerebellum using [3H]mepyramine as radioligand; type: tissue-based
Sequence of Histamine H1 receptor (P31389 whole entry): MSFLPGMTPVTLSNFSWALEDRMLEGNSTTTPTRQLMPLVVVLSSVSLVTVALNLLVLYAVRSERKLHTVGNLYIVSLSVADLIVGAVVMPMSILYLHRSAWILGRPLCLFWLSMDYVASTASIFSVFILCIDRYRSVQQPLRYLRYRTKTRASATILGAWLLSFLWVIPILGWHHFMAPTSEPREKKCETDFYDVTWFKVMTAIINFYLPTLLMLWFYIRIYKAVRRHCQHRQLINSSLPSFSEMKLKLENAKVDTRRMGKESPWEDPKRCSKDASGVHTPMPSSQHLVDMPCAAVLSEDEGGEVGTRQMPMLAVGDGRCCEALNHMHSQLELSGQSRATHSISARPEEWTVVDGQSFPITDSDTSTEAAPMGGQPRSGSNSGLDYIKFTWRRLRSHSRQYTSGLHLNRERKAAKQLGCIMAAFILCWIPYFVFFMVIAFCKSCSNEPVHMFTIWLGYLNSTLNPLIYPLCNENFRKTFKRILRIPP

[6] = target: GABA-A receptor; anion channel; assay: Inhibition of [3H]muscimol binding to Gamma-aminobutyric acid A (GABA-A) receptor of rat cortex
D(1A) dopamine receptor = D(1A) dopamine receptor (Homo sapiens, UniProt P21728); assay: The binding affinity (pKi) measured against Dopamine receptor D1 using [3H]-SCH- 23390 as radioligand
Sequence of D(1A) dopamine receptor (P21728 whole entry): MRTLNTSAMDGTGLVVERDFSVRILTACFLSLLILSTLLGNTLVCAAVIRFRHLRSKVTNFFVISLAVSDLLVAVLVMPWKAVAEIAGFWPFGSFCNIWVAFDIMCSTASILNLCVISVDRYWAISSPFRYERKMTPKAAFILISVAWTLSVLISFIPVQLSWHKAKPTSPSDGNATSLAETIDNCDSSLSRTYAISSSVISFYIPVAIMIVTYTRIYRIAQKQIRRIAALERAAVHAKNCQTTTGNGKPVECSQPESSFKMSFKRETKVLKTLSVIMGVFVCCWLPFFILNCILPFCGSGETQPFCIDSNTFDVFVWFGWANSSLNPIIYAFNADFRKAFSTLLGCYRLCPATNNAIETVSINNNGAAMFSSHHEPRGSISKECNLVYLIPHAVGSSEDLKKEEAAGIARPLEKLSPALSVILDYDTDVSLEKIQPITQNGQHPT
Summary of the method: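 Binding at cloned human dopamine D1 receptors expressed in LTK cells.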

[7] = target: T2, Adrenergic receptor alpha-1 (Rattus norvegicus, UniProt P15823+P23944+P43140); assay: The binding affinity (pKi) measured against Alpha-1 adrenergic receptor of rat cortex using [3H]prazosin as radioligand
T2 sequence (P15823 whole entry): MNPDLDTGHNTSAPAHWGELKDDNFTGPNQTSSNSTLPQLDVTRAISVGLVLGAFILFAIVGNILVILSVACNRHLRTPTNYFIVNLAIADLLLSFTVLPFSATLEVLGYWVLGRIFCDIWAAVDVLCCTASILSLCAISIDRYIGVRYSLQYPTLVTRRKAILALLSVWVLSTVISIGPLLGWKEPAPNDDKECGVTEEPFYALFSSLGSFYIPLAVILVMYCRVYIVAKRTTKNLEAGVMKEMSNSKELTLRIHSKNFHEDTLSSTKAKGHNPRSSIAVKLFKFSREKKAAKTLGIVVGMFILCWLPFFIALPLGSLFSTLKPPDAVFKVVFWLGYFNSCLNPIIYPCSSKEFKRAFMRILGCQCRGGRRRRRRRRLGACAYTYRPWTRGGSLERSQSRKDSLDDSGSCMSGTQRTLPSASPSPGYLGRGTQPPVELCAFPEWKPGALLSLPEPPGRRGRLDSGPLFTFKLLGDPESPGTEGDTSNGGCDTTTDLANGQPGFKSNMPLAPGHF
T2 sequence (P23944 whole entry): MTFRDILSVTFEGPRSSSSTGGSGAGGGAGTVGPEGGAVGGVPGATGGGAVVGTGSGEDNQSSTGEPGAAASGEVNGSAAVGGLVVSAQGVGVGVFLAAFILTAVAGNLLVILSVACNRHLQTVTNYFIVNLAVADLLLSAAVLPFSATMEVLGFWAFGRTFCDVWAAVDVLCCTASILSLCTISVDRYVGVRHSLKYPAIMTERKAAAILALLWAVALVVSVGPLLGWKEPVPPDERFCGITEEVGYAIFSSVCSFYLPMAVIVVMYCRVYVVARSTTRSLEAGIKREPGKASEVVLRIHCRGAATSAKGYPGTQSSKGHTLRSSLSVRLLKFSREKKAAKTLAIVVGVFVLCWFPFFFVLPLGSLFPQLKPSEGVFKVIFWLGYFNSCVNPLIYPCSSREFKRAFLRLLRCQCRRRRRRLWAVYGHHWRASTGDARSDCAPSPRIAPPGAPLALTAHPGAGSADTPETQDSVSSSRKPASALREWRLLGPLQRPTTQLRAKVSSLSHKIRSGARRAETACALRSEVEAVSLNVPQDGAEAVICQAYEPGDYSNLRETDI
T2 sequence (P43140 whole entry): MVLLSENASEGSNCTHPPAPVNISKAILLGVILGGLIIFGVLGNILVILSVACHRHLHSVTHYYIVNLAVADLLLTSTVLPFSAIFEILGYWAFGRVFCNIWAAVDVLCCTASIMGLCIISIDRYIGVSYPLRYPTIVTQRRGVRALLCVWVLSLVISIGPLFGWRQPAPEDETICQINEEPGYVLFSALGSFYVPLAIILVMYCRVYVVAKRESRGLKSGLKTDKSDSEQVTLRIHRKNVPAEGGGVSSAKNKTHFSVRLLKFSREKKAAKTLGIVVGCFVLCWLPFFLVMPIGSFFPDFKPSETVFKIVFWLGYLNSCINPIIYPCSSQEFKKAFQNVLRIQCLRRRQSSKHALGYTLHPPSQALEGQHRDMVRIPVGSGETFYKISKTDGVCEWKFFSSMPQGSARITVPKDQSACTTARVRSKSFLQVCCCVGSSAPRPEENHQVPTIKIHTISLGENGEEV

D(2) dopamine receptor = D(2) dopamine receptor (Homo sapiens, UniProt P14416); assay: In vitro binding affinity was measured on Dopamine receptor D2
Sequence of D(2) dopamine receptor (P14416 whole entry): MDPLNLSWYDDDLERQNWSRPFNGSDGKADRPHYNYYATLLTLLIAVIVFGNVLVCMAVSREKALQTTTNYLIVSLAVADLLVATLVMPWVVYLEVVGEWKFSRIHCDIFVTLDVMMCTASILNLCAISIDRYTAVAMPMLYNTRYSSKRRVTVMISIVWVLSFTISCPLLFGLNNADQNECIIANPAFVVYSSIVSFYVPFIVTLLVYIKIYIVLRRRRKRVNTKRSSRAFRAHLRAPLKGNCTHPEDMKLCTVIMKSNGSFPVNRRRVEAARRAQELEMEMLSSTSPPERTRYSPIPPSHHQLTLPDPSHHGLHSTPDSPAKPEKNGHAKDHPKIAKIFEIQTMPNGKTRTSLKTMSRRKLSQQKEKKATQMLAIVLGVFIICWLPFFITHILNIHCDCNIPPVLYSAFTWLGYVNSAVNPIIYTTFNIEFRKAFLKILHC

[8] = target: T1, 5-hydroxytryptamine receptor 2C; assay: as §1; type: functional
[9] = target: 5-HT2C receptor (Homo sapiens); assay: Antagonistic binding affinity measured against 5-hydroxytryptamine 2C receptor (human clone expressed in 293 cells) using [3H]mesulergine as radioligand

Sequence of 5-hydroxytryptamine receptor 2B (P30994 whole entry): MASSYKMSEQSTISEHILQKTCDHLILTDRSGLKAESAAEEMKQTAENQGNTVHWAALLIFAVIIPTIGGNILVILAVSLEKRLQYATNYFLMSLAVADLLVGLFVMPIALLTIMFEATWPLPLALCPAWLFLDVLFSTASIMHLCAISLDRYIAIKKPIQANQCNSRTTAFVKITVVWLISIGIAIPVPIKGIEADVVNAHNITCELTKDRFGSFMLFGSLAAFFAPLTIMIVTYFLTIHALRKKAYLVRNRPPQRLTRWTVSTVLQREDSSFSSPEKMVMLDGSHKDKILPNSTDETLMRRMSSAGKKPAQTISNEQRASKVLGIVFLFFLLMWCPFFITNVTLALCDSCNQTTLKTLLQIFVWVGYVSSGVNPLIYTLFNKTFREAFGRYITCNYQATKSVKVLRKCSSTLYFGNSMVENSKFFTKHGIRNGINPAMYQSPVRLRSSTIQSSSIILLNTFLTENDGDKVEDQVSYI

Row | Structure (SMILES) | Kb [1] [nM] | Ki [8] [nM] | Ki [9] [nM] | also measured
1 | Cc1cc(NC(=O)Nc2ccc3sccc3c2)sn1 | 15.1 |  |  | Ki [2]: 417 nM; Selectivity [3]: 27; Ki [4]: 6310 nM
2 | Cc1cc(NC(=O)Nc2ccc3c(ccn3C)c2)sn1 | 11.2 |  |  | Ki [5]: > 100000 nM; Ki (Histamine H1 receptor): > 10000 nM; Log Ki [6]: > -5; Ki (D(1A) dopamine receptor): > 10000 nM; Log Ki [7]: > -5.5; Ki (D(2) dopamine receptor): > 31600 nM
3 | Cn1ccc2cc(NC(=O)Nc3cccnc3)ccc21 | 38.9 | 110 |  | 
4 | Cc1cc(NC(=O)Nc2ccc3sccc3c2)on1 | 46.8 | 89.1 | > 6310 | 
5 | Cc1cc(NC(=O)Nc2ccc3c(ccn3C)c2)on1 | 69.2 | 347 | > 6310 | 
